Test results from publication PMC8880306 (Journal of medicinal chemistry, 2021).
Substitutions are numbered along the chain they refer to.

Columns and labels:
[1] = Oral bioavailability of ARD-61 in mice; assay type: in vivo; conditions: mice (data not shown)
Oral exposure = assay type: in vivo, mice; conditions: male, SCID, mouse, plasma, 10 mg/kg
Summary of the method: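 Non-tumour-bearing male SCID mice were given single oral gavage at 10 mg/kg in 100% PEG200. Three mice per time point were sacrificed at 1, 3 and 6 h. 300 μL blood was taken per animal and centrifuged at 15000 rpm for 10 min. Plasma was stored at −80 °C and quantified by validated LC-MS/MS. Values are mean ± SD.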

AR protein [2] = target: T1, AR protein (Homo sapiens, UniProt P10275); assay: Western blotting of AR protein in VCaP cells; assay type: cell-based; conditions: for time within which AR protein level is effectively reduced / treatment time for near-complete AR depletion: VCaP cell line
T1 sequence (P10275 1-920): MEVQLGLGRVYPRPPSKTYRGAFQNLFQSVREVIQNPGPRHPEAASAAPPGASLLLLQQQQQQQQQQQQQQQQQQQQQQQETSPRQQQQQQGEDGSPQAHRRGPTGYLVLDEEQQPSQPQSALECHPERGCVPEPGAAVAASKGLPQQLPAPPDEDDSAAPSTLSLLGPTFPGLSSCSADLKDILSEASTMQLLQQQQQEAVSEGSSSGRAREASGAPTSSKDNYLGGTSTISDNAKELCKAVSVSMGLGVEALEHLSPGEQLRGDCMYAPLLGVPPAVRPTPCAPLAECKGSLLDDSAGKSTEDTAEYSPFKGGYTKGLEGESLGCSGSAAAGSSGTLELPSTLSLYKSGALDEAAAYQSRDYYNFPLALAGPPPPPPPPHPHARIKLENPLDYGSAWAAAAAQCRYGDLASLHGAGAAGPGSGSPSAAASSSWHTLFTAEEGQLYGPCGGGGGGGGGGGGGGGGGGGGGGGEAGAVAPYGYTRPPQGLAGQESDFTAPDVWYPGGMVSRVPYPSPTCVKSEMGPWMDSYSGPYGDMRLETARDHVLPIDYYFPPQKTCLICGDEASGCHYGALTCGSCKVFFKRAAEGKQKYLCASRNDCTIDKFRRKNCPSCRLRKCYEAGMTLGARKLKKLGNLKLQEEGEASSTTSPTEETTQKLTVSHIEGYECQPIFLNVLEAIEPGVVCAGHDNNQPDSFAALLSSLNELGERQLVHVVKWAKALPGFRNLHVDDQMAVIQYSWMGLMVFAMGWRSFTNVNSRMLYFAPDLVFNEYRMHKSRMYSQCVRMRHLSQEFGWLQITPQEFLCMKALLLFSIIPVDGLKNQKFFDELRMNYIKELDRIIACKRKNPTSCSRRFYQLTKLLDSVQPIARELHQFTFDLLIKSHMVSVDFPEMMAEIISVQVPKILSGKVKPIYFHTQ

AR protein [3] = target: T1, AR protein; assay: Pharmacodynamics: Western blot of AR protein in VCaP xenograft tumors; assay type: in vivo, mice
[4] = target: T2, AR protein (AR T878A mutation) (Homo sapiens, UniProt P10275, T878A); assay: Western blotting of AR protein in LNCaP cells; assay type: cell-based; conditions: LNCaP cell line
T2 sequence (P10275 1-920 T878A): T1 sequence (P10275 1-920) with T878A

[5] = Drug concentrations in plasma and VCaP tumor tissue in SCID mice; assay type: in vivo; conditions: VCaP tumor tissue, single 20 mg/kg PO, 6 h
Summary of the method: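 Male CB17 SCID mice carried subcutaneous VCaP xenografts (5 × 10^6 cells in 5 mg/mL Matrigel). At approximately 200 mm3 tumour volume, mice received single 20 mg/kg oral gavage in 100% PEG200. Plasma and tumour were taken at 6 and 24 h, three mice per time point. Tumours were frozen, ground in liquid nitrogen, homogenised in water:acetonitrile 4:1 at 4 °C, acetonitrile-precipitated, then assayed by validated LC-MS/MS.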

VCaP xenograft tumor = assay: Antitumor activity in the VCaP xenograft tumor model; assay type: in vivo; conditions: all dose levels, daily oral, entire 21 day experiment, SCID mice
[6] = single oral administration 20 mg/kg, 6 h
[7] = single oral administration 20 mg/kg, 24 h

time within which AR protein level is effectively reduced (AR protein [2]) [h]	treatment time for near-complete AR depletion (AR protein [2]) [h]	reduction of AR protein level in VCaP tumor tissue (AR protein [3]; [6])	time within which AR protein level is effectively reduced [4] [h]	treatment time for near-complete AR depletion [4] [h]	Structure (SMILES)	reduction of AR protein level in VCaP tumor tissue (AR protein [3]; [7])	further results
–	–	–	–	–	Cc1cc([C@H](C(=O)N2C[C@H](O)C[C@H]2C(=O)N[C@@H](CC(=O)N2CCC(N3CCC(C#Cc4ccc(C(=O)NC5C(C)(C)C(Oc6ccc(C#N)c(Cl)c6)C5(C)C)cc4)CC3)CC2)c2ccc(-c3scnc3C)cc2)C(C)C)on1 (stereo partly shown) [ARD-61]	–	oral bioavailability [1]: no oral bioavailability
–	–	–	–	–	CC1(C)[C@H](NC(=O)c2ccc(N3CCN(CCNc4ccc5c(c4)C(=O)N(C4CCC(=O)NC4=O)C5=O)CC3)cc2)C(C)(C)[C@H]1Oc1ccc(C#N)c(Cl)c1 (stereo partly drawn) [Compound 16, N-((1R,3R)-3-(3-Chloro-4-cyanophenoxy)-2,2,4,4-tetramethylcyclobutyl)-4-(4-(2-((2-(2,6-dioxopiperidin-3-yl)-1,3-dioxoisoindolin-5-yl)amino)ethyl)piperazin-1-yl)benzamide]	–	concentration at 1 h (Oral exposure): 1600 nM; concentration at 3 h (Oral exposure): 1200 nM; concentration at 6 h (Oral exposure): 800 nM
≤ 3	6	modest effect	≤ 3	6	CC1(C)[C@H](NC(=O)c2ccc(N3CCN(CC4CN(c5ccc6c(c5)C(=O)N(C5CCC(=O)NC5=O)C6=O)C4)CC3)cc2)C(C)(C)[C@H]1Oc1ccc(C#N)c(Cl)c1 (stereo partly drawn) [Compound 26, N-((1R,3R)-3-(3-Chloro-4-cyanophenoxy)-2,2,4,4-tetramethylcyclobutyl)-4-(4-((1-(2-(2,6-dioxopiperidin-3-yl)-1,3-dioxoisoindolin-5-yl)azetidin-3-yl)methyl)piperazin-1-yl)benzamide]	effective in reducing the levels of AR protein	–
≤ 3	6	only modestly	≤ 3	6	CC1(C)[C@H](NC(=O)c2ccc(N3CCN(C4CCN(c5ccc6c(c5)C(=O)N(C5CCC(=O)NC5=O)C6=O)CC4)CC3)cc2)C(C)(C)[C@H]1Oc1ccc(C#N)c(Cl)c1 (stereo partly drawn) [Compound 27, N-((1R,3R)-3-(3-Chloro-4-cyanophenoxy)-2,2,4,4-tetramethylcyclobutyl)-4-(4-(1-(2-(2,6-dioxopiperidin-3-yl)-1,3-dioxoisoindolin-5-yl)piperidin-4-yl)piperazin-1-yl)benzamide]	only modestly	tumor concentration (mean ± SD) [5]: 0.3148 ± 0.0937 µg/kg
≤ 3	6	modest effect	≤ 3	6	CC1(C)[C@H](NC(=O)c2ccc(N3CCN(CC4CCN(c5ccc6c(c5)C(=O)N(C5CCC(=O)NC5=O)C6=O)CC4)CC3)cc2)C(C)(C)[C@H]1Oc1ccc(C#N)c(Cl)c1 (stereo partly drawn) [Compound 28, N-((1R,3R)-3-(3-Chloro-4-cyanophenoxy)-2,2,4,4-tetramethylcyclobutyl)-4-(4-((1-(2-(2,6-dioxopiperidin-3-yl)-1,3-dioxoisoindolin-5-yl)piperidin-4-yl)methyl)piperazin-1-yl)benzamide]	effective in reducing the levels of AR protein	reduction of AR protein level in VCaP tumor tissue (AR protein [3]; daily oral 10 mg/kg for 3 days, 3 and 6 h after last dose): effectively reduces the levels of AR protein; reduction of AR protein level in VCaP tumor tissue (AR protein [3]; daily oral 10 mg/kg for 3 days, 24 h after last dose): only a modest effect; maximum weight loss (VCaP xenograft tumor): no more than 5%
≤ 3	–	–	≤ 3	–	CC1(C)[C@H](NC(=O)c2ccc(N3CCC(N4CCN(c5ccc6c(c5)C(=O)N(C5CCC(=O)NC5=O)C6=O)CC4)CC3)cc2)C(C)(C)[C@H]1Oc1ccc(C#N)c(Cl)c1 (stereo partly drawn) [Compound 33, N-((1R,3R)-3-(3-Chloro-4-cyanophenoxy)-2,2,4,4-tetramethylcyclobutyl)-4-(4-(4-(2-(2,6-dioxopiperidin-3-yl)-1,3-dioxoisoindolin-5-yl)piperazin-1-yl)piperidin-1-yl)benzamide]	–	–
≤ 3	6	–	≤ 3	6	CC1(C)[C@H](NC(=O)c2ccc(N3CCC(CN4CCN(c5ccc6c(c5)C(=O)N(C5CCC(=O)NC5=O)C6=O)CC4)CC3)cc2)C(C)(C)[C@H]1Oc1ccc(C#N)c(Cl)c1 (stereo partly drawn) [Compound 34, N-((1R,3R)-3-(3-Chloro-4-cyanophenoxy)-2,2,4,4-tetramethylcyclobutyl)-4-(4-((4-(2-(2,6-dioxopiperidin-3-yl)-1,3-dioxoisoindolin-5-yl)piperazin-1-yl)methyl)piperidin-1-yl)benzamide]	–	–
–	–	–	–	–	CC1(C)[C@@H](NC(=O)c2ccc(N3CCN(CC4CCN(c5ccc6c(c5)C(=O)N(C5CCC(=O)NC5=O)C6=O)CC4)CC3)cc2)C[C@@H]1Oc1ccc(C#N)c(Cl)c1 (stereo partly drawn) [Compound 43, N-((1S,3S)-3-(3-Chloro-4-cyanophenoxy)-2,2-dimethylcyclobutyl)-4-(4-((1-(2-(2,6-dioxopiperidin-3-yi)-1,3-dioxoisoindolin-5-yl)-piperidin-4-yl)methyl)piperazin-1-yl)benzamide]	–	times less potent than compound 28 (AR protein [2]; VCaP, AR degradation): approximately 100
–	–	–	–	–	CNC(=O)c1ccc(N2C(=S)N(c3ccc(C#N)c(C(F)(F)F)c3)C(=O)C2(C)C)cc1F [enzalutamide, reference compound]	–	maximum weight loss (VCaP xenograft tumor): no more than 5%
